PubChem BioAssay
Results filed as inconclusive are left out.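 Rule for the calls, unless noted: active = inhibition over a set limit, the all-compound mean plus 3 SD, in both replicate runs; inconclusive = over that limit in just one replicate run; inactive = at or under that limit in both runs.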

Experiments:
[1] = S. cerevisiae growth inhibition in permissive medium (OD615), pilot counter-assay for S. cerevisiae lifespan shortening project, permissive growth control (AID 705;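 active = growth inhibition above 25% in both replicates, a cutoff set 3 SD above the mean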); details: OD615, 24 h, at 10 µM, active compounds read high
In short: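 Material: engineered DeaD yeast; compound dosing: one dose 10 µM, DMSO 0.25% final; measure: yeast growth inhibition indicated by reduced 24 h OD615; detection: OD615 turbidity read; incubation: cells pre-grown 4 h, then 24 h compound exposure, 30 °C humidified; medium: permissive synthetic complete medium with raffinose and galactose carbon sources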

[2] = S. cerevisiae growth inhibition in restrictive medium, OD615, pilot screen, restrictive growth control, yeast lifespan reduction project (AID 706;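 active = growth inhibition above a set limit, 3 SD over mean compound inhibition, in both replicates, cut at about 43% in these data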;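 note: modified DeaD lifespan yeast strain shifted to restrictive glucose medium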); details: OD615, 48 h, at 10 µM, active compounds read high
In short: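 material = engineered S. cerevisiae DeaD strain | medium = glucose-based CSMM-D restrictive medium | times = 4 h pre-incubation, 48 h exposure at 30 °C | technique = OD615 absorbance reading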

[3] = doxorubicin toxicity protection in MRP-1 cells – H69AR cells, CellTiter-Glo, duplicate, MRP-1 activator project, pilot screen (AID 807;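 active = viability increase at or above a cutoff of the median across tested compounds plus 3 SD, cut at about 8.5% in these data, passing the limit was not always enough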;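 note: compound pretreatment 18-22 h then 72 h combined with doxorubicin; 0% = doxorubicin alone and 100% = vehicle without doxorubicin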); details: H69AR viability with doxorubicin, CellTiter-Glo luminescence; at 10 µM; active compounds read high
[4] = viability of HCT116 without oncogenic beta-catenin – human colon tumor cells, pilot screen (AID 823;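 active = cell viability at or below a set limit in both duplicate runs, the limit being the all-compound median minus 4 SD, cut at about 23% in these data, passing the limit was not always enough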;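 note: 0% = wells killed by 20 µM Hyamine and 100% = untreated DMSO cell wells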); details: HCT116 beta-catenin knockout viability, CellTiter-Glo, 60 h; at 10 µM; active compounds read low
[5] = viability of PTEN-null HCT116 cells – cell-based, HCT116 clonal line, CellTiter-Glo, pilot screen (AID 824;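 active = viability at or below 27.92% in each of two runs, the all-compound median minus 4 SD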;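 note: 0% = 20 µM Hyamine control and 100% = vehicle cell control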); details: HCT116 PTEN-deleted viability, 60 h, at 10 µM, active compounds read low
[6] = RAM pathway blockade in budding yeast – dse1pr::URA3 reporter, 5-FOA selection, pilot screen (AID 869);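 note: 0% = DMSO wells with no growth and 100% = 10 µM 1-NA-PP1 with full growth; RAM network block rescues cells from 5-FOA so hits raise OD615 growth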; details: S. cerevisiae dse1pr::URA3 5-FOA growth, OD615, 2 d; at 10 µM; active compounds read high; strain carries analog-sensitive mutant Cbk1 kinase
[7] = RAM signaling pathway blockade in yeast – S. cerevisiae, Pdr1DBD-CYC8 efflux-inhibited sensitized strain, primary screen (AID 1298;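 active = RAM network inhibition above 8.4% in each of two replicates, 3 SD over the compound average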;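 note: 0% = DMSO untreated cells without growth and 100% = 10 µM 1-NA-PP1 full growth; higher means more yeast growth rescued from 5-FOA killing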); details: S. cerevisiae cbk1-as DSE1-URA3 strain, 5-FOA growth OD615, 2 d; at 50 µM; active compounds read high

CC(C)N1CCc2c(sc(NC(=O)c3ccc(S(=O)(=O)N4CCOCC4)cc3)c2C(N)=O)C1
inactive: growth inhibition [1] -2.23% | growth inhibition [2] -11.5% | viability increase [3] -3.25% | viability [4] 92.6% | viability [5] 88.7% | inhibition [6] 2.21% | RAM network inhibition [7] 1.28%

O=c1[nH]c(NCCCO)nc2c1C1(CCCC1)Cc1ccccc1-2
inactive: growth inhibition [1] -1.02% | growth inhibition [2] -4.91% | viability increase [3] -0.94% | viability [4] 97.1% | viability [5] 96.2% | inhibition [6] -0.175% | RAM network inhibition [7] 6.67%

CCCc1nc(SCC(=O)Nc2cc(C)on2)c2c(=O)n(C)c(=O)n(C)c2n1
inactive: growth inhibition [1] 4.81% | growth inhibition [2] 4.73% | viability increase [3] -1.05% | viability [4] 97.1% | viability [5] 93% | inhibition [6] 3.88% | RAM network inhibition [7] 4.78%

O=C(Nc1ccc(Oc2ccc(NC(=O)C3CCCO3)cc2)cc1)C1CCCO1 (stereo unspecified)
inactive: growth inhibition [1] -2.75% | growth inhibition [2] -11% | viability increase [3] -5.07% | viability [4] 85.7% | viability [5] 96.7% | inhibition [6] 3.62% | RAM network inhibition [7] -0.11%

CCOc1ccc(N(CC(=O)N2CCCC2)S(=O)(=O)c2c(C)noc2C)cc1
inactive: growth inhibition [1] -10.4% | growth inhibition [2] 3.47% | viability increase [3] -1.24% | viability [4] 98.3% | viability [5] 95.6% | inhibition [6] 1.08% | RAM network inhibition [7] 10.7%

CNc1oc(C)nc1S(=O)(=O)c1ccccc1
inactive: growth inhibition [1] -13.1% | growth inhibition [2] -7.71% | viability increase [3] -0.15% | viability [4] 99.9% | viability [5] 98.1% | inhibition [6] 1.98% | RAM network inhibition [7] 0.25%

CCOC(=O)C1=C(C)Nc2nc(C)nn2C1c1cc(OC)ccc1OC (stereo unspecified)
inactive: growth inhibition [1] 3.21% | growth inhibition [2] 4.81% | viability increase [3] -1.53% | viability [4] 108% | viability [5] 100% | inhibition [6] -1.1% | RAM network inhibition [7] -0.16%

COC(=O)C1=C(C)OC(N)=C(C#N)C1c1ccccc1F (stereo unspecified)
inactive: growth inhibition [1] -9.68% | growth inhibition [2] -3.74% | viability increase [3] -3.38% | viability [4] 94.9% | viability [5] 98.1% | inhibition [6] -0.37% | RAM network inhibition [7] -0.76%

O=C(CCNS(=O)(=O)c1cccc2nsnc12)NC1CCN(Cc2ccccc2)CC1
inactive: growth inhibition [1] -3.28% | growth inhibition [2] -9.7% | viability increase [3] -2.01% | viability [4] 87% | viability [5] 89% | inhibition [6] -0.175% | RAM network inhibition [7] 5.02%

c1ccc(N2CCN(c3ncnc4c3oc3ccccc34)CC2)cc1
inactive: growth inhibition [1] -16.2% | growth inhibition [2] 9.12% | viability increase [3] -0.47% | viability [4] 96% | viability [5] 100% | inhibition [6] -0.03% | RAM network inhibition [7] 8.18%

Cc1ccc2sc(NC(=O)CN3C(=O)CCC3=O)nc2c1C
inactive: growth inhibition [1] -10.4% | growth inhibition [2] -12.7% | viability increase [3] 2.23% | viability [4] 114% | viability [5] 109% | inhibition [6] 0.805% | RAM network inhibition [7] 2.15%

O=C(NCc1ccco1)c1ccc2c(c1)N(Cc1ccccc1)C(=O)CS2=O (stereo unspecified)
inactive: growth inhibition [1] -4.13% | growth inhibition [2] 3.41% | viability increase [3] 3.66% | viability [4] 97.8% | viability [5] 82.6% | inhibition [6] 0.885% | RAM network inhibition [7] 1.29%

CSC1=NCCN1C(=O)Cc1ccc(Cl)cc1
inactive: growth inhibition [1] 1.21% | growth inhibition [2] -7% | viability increase [3] 4.4% | viability [4] 108% | viability [5] 96.7% | inhibition [6] 0.105% | RAM network inhibition [7] -0.15%

O=C(NC1CCCCCCC1)c1c(O)c2ccccc2[nH]c1=O
inactive: growth inhibition [1] -3.12% | growth inhibition [2] 8.01% | viability increase [3] -4.23% | viability [4] 91.6% | viability [5] 92.5% | inhibition [6] 2.4% | RAM network inhibition [7] -0.37%

CCN(CCCNC(=O)CN1C(=O)COc2ccccc21)c1ccccc1
inactive: growth inhibition [1] 0.42% | growth inhibition [2] -11.2% | viability increase [3] 1.23% | viability [4] 95.9% | viability [5] 88.3% | inhibition [6] 1.61% | RAM network inhibition [7] 3.49%

CCn1cc(C2N3CC4(C)CN2CC(C)(C3)C4=O)c2ccccc21 (stereo unspecified)
inactive: growth inhibition [1] -13.9% | growth inhibition [2] -16.4% | viability increase [3] -0.78% | viability [4] 97.3% | viability [5] 100% | inhibition [6] 1.94% | RAM network inhibition [7] 0.48%

COc1ccc(NC(=O)Nc2nnc(N3CCC(C)CC3)s2)cc1OC
inactive: growth inhibition [1] -8.13% | growth inhibition [2] -23% | viability increase [3] -4.49% | viability [4] 107% | viability [5] 98.1% | inhibition [6] 1.59% | RAM network inhibition [7] 1.42%

COc1ccc(CCNC(=O)CCNS(=O)(=O)c2cccc3nsnc23)cc1OC
inactive: growth inhibition [1] -2.13% | growth inhibition [2] -8.7% | viability increase [3] -4.88% | viability [4] 86.5% | viability [5] 97.2% | inhibition [6] 0.305% | RAM network inhibition [7] 1.25%
